Experiments:
Vero [1] = assay: Concentration required to reduce Tacaribe virus-inducted cytopathicity by 50% (Vero cells); assay type: functional, cell-based; conditions: Chlorocebus sabaeus
Vero [2] = assay: Concentration required to reduce parainfluenza-3 virus-inducted cytopathicity by 50% (Vero cells); assay type: functional, cell-based; conditions: Chlorocebus sabaeus
CEM-4 [3] = assay: Inhibitory concentration required to inhibit HIV-induced cytopathicity in CEM-4 cells by 50%; assay type: functional, cell-based; conditions: Homo sapiens
Summary of the method: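 CEM-4 cells infected with HIV-1 (strain HTLV-III_B/LAI). The end point is 50% inhibition of HIV-induced cytopathicity.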

CEM-4 [4] = assay: Concentration required to reduce the viability of uninfected CEM-4 cells by 50%; assay type: functional; conditions: Homo sapiens
Summary of the method: (§1)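 Cytotoxicity in uninfected CEM-4 or MT-4 cells, measured as inhibition of cell growth. The value is the concentration that lowers viability by 50%.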

Vero [5] = assay: Concentration required to reduce Coxsackie virus-inducted cytopathicity by 50% (Vero cells); assay type: functional, cell-based; conditions: Chlorocebus sabaeus
Vero [6] = assay: Concentration required to reduce Junin virus-inducted cytopathicity by 50% (Vero cells); assay type: functional, cell-based; conditions: Chlorocebus sabaeus
Vaccinia virus = assay: Concentration required to reduce vaccinia virus-inducted cytopathicity by 50% (E6SM cells); assay type: functional, organism-based, Orthopoxvirus vaccinia; conditions: Orthopoxvirus vaccinia, E6SM
[7] = tested on: Human immunodeficiency virus 1; assay: Concentration required to inhibit by 50% human immunodeficiency virus-1 induced syncytium formation upon coculturing persistently HIV-infected HUT-78 cells with MOLT-4 cells; assay type: functional, organism-based; conditions: Human immunodeficiency virus 1, MOLT-4
Summary of the method: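 MOLT-4 (clone 8) cells at 1 × 10^6 cells/mL, cocultured with an equal number of persistently infected HUT-78/HIV-1 or HUT-78/HIV-2 cells across a range of compound concentrations. Giant cells were counted under the microscope after 24 h of cocultivation. The value is the concentration giving 50% inhibition of syncytium formation.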

E6SM [8] = assay: Concentration required to reduce herpes simplex virus-1TK (KOS) inducted cytopathicity by 50% (E6SM cells); assay type: functional, cell-based; conditions: Homo sapiens
Summary of the method: (§2)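 Virus was added in the presence of compound, and the cells were incubated until cytopathic effect was scored. The value is the concentration that reduces virus-induced CPE by 50%.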

E6SM [9] = assay: Concentration required to reduce herpes simplex virus-2(196) inducted cytopathicity by 50% (E6SM cells); assay type: functional, cell-based; conditions: Homo sapiens; summary of the method: as §2
MT4 [10] = assay: Concentration required to reduce the viability of uninfected MT-4 cells by 50%; assay type: functional; conditions: Homo sapiens; summary of the method: as §1
E6SM [11] = assay: Concentration required to reduce herpes simplex virus-1TK (McIntyre) inducted cytopathicity by 50% (E6SM cells); assay type: functional, cell-based; conditions: Homo sapiens; summary of the method: as §2
HeLa [12] = assay: Concentration required to reduce vesicular stomatitis virus-inducted cytopathicity by 50% (HeLa cells); assay type: functional, cell-based; conditions: Homo sapiens
HEL [13] = assay: Concentration required to reduce human cytomegalo virus(Davis) inducted cytopathicity by 50% (HEL cells); assay type: functional, cell-based; summary of the method: as §2
E6SM [14] = assay: Concentration required to reduce herpes simplex virus-1TK (F) inducted cytopathicity by 50% (E6SM cells); assay type: functional, cell-based; conditions: Homo sapiens; summary of the method: as §2
E6SM [15] = assay: Concentration required to reduce herpes simplex virus-2(Lyons) inducted cytopathicity by 50% (E6SM cells); assay type: functional, cell-based; conditions: Homo sapiens; summary of the method: as §2
HeLa [16] = assay: Concentration required to reduce Coxsackie virus-inducted cytopathicity by 50% (HeLa cells); assay type: functional, cell-based; conditions: Homo sapiens
E6SM [17] = assay: Concentration required to cause a microscopically detectable alteration of normal E6SM cell morphology; assay type: functional, cell-based; conditions: Homo sapiens, read-out: IC50
Summary of the method: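 Minimum cytotoxic concentration, read microscopically as the level that causes a detectable alteration of normal cell morphology.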

HEL [18] = assay: Concentration required to inhibit HEL cell growth by 50%; assay type: functional, cell-based; conditions: Homo sapiens
Vero [19] = assay: Concentration required to reduce reovirus-1 inducted cytopathicity by 50% (Vero cells); assay type: functional, cell-based; conditions: Chlorocebus sabaeus
Vero [20] = assay: Concentration required to reduce forest virus-inducted cytopathicity by 50% (Vero cells); assay type: functional, cell-based; conditions: Chlorocebus sabaeus
HeLa [21] = assay: Concentration required to reduce polio-1 virus-inducted cytopathicity by 50% (HeLa cells); assay type: functional, cell-based; conditions: Homo sapiens
HeLa [22] = assay: Concentration required to cause a microscopically detectable alteration of normal Hela cell morphology; assay type: functional, cell-based; conditions: Homo sapiens
[23] = tested on: Human immunodeficiency virus 2; assay: Concentration required to inhibit by 50% human immunodeficiency virus-2 induced syncytium formation upon coculturing persistently HIV-infected HUT-78 cells with MOLT-4 cells; conditions: HUT-78, MOLT-4
E6SM [24] = assay: Concentration required to reduce herpes simplex virus-2(G) inducted cytopathicity by 50% (E6SM cells); assay type: functional, cell-based; conditions: Homo sapiens; summary of the method: as §2
Vero [25] = assay: Concentration required to reduce sindbis virus-inducted cytopathicity by 50% (Vero cells); assay type: functional, cell-based; conditions: Chlorocebus sabaeus
E6SM [26] = assay: Concentration required to reduce herpes simplex virus-1TK( B2006) inducted cytopathicity by 50% (E6SM cells); assay type: functional, cell-based; conditions: Homo sapiens; summary of the method: as §2
Vero [27] = assay: Concentration required to cause a microscopically detectable alteration of normal Vero cell morphology; assay type: functional, cell-based; conditions: Chlorocebus sabaeus
MT4 [28] = assay: Concentration required to inhibit human immunodeficiency virus-2 induced cytopathicity in MT-4 cells by 50%; assay type: functional, cell-based
Summary of the method: (§3)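 MT-4 cells infected with HIV-1 (strain HTLV-III_B/LAI) or HIV-2 (strain LAV_ROD). The end point is 50% inhibition of virus-induced cytopathicity.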

HEL [29] = assay: Concentration required to reduce human cytomegalo virus(AD-169) inducted cytopathicity by 50% (HEL cells); assay type: functional, cell-based; summary of the method: as §2
E6SM [30] = assay: Concentration required to reduce herpes simplex virus-1TK (VMW1837) inducted cytopathicity by 50% (E6SM cells); assay type: functional, cell-based; conditions: Homo sapiens; summary of the method: as §2
MT4 [31] = assay: Concentration required to inhibit human immunodeficiency virus-1 induced cytopathicity in MT-4 cells by 50%; assay type: functional, cell-based; summary of the method: as §3

Compound `O=C(O)CC(SCCCOC[C@H]1O[C@@](COCCCSC(CC(=O)O)C(=O)O)(O[C@H]2O[C@H](COCCCSC(CC(=O)O)C(=O)O)[C@@H](OCCCSC(CC(=O)O)C(=O)O)[C@H](OCCCSC(CC(=O)O)C(=O)O)[C@H]2OCCCSC(CC(=O)O)C(=O)O)[C@@H](OCCCSC(CC(=O)O)C(=O)O)[C@@H]1OCCCSC(CC(=O)O)C(=O)O)C(=O)O` (some centres not stated) has an IC50 (Vero [1]) greater than 22 µM, an IC50 (Vero [2]) greater than 90 µM and an IC50 (CEM-4 [3]) of 3.02 µM. For the same compound, the CC50 (CEM-4 [4]) was greater than 45.1 µM, the IC50 (Vero [5]) was greater than 90 µM and the IC50 (Vero [6]) was greater than 22 µM. For the same compound, the IC50 (Vaccinia virus) was greater than 181 µM, the IC50 [7] was 22.6 µM and the IC50 (E6SM [8]) was greater than 181 µM. It also gave an IC50 (E6SM [9]) greater than 181 µM, a CC50 (MT4 [10]) greater than 113 µM and an IC50 (E6SM [11]) greater than 181 µM. The IC50 (HeLa [12]) was greater than 90 µM, the IC50 (HEL [13]) was greater than 22 µM and the IC50 (E6SM [14]) was greater than 181 µM. The IC50 (E6SM [15]) was greater than 135 µM, the IC50 (HeLa [16]) was greater than 90 µM and the minimum cytotoxic concentration (E6SM [17]) was greater than 181 µM. It also gave an IC50 (HEL [18]) greater than 22 µM, an IC50 (Vero [19]) greater than 90 µM and an IC50 (Vero [20]) greater than 90 µM. For the same compound, the IC50 (HeLa [21]) was greater than 90 µM, the IC50 (HeLa [22]) was greater than 90 µM and the IC50 [23] was 22.6 µM. The IC50 (E6SM [24]) was greater than 181 µM, the IC50 (Vero [25]) was greater than 90 µM and the IC50 (E6SM [26]) was greater than 181 µM. The IC50 (Vero [27]) was greater than 90 µM, the IC50 (MT4 [28]) was 2.89 µM and the IC50 (HEL [29]) was greater than 22 µM. The IC50 (E6SM [30]) was greater than 181 µM and the IC50 (MT4 [31]) was 0.18 µM.
